Assay results: ChEMBL document CHEMBL4321859, “Unforeseen Possibilities To Investigate the Regulation of Polyamine Metabolism Revealed by Novel C-Methylated Spermine Derivatives” (J Med Chem, 2019); call rule not given here

How the values were obtained:
[1] = Drug uptake in human DU145 cells assessed as reduction in [14C]-spermine uptake at 1 to 100 uM by competition based assay; assay type: ADME, cell-based; details: du-145, 100 µM
DU-145 [2] = assay: Downregulation of intracellular putrescine level in human DU145 Cells assessed per ug DNA at 100 uM after 6 hrs by HPLC method (reference value: 40 +/- 2 pmol/ug); assay type: functional
Method in brief: (§1)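 DU145 cells exposed to 100 μM analogue for 6 h or 3 days, with or without 1 mM aminoguanidine. Cells were lysed in 50 mM potassium phosphate pH 7.2 with EDTA, Triton X-100 and DTT. Lysate was mixed with sulphosalicylic acid containing diaminoheptane as internal standard. Polyamines, analogue and MeSpd were measured by HPLC and normalized to DNA (PicoGreen), expressed as pmol/μg DNA. Means ± SD, n = 3.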

DU-145 [3] = assay: Downregulation of intracellular putrescine level in human DU145 Cells assessed per ug DNA at 100 uM after 3 days by HPLC method (reference value: 19 +/- 2 pmol/ug); assay type: functional; method in brief: as §1
DU-145 [4] = assay: Downregulation of intracellular spermidine level in human DU145 Cells assessed per ug DNA at 100 uM after 6 hrs by HPLC method (reference value: 134 +/- 7 pmol/ug); assay type: functional; method in brief: as §1
DU-145 [5] = assay: Downregulation of intracellular spermidine level in human DU145 Cells assessed per ug DNA at 100 uM after 3 days by HPLC method (reference value: 123 +/- 3 pmol/ug); assay type: functional; method in brief: as §1
DU-145 [6] = assay: Downregulation of intracellular spermidine level in human DU145 Cells assessed per ug DNA at 100 uM after 3 days in presence of SSAO inhibitor aminoguanidine by HPLC method (reference value: 175 +/- 5 pmol/ug); assay type: functional; method in brief: as §1
DU-145 [7] = assay: Downregulation of intracellular spermine level in human DU145 Cells at 100 uM after 6 hrs by HPLC method (reference value: 106 +/- 4 pmol/ug); assay type: functional; method in brief: as §1
DU-145 [8] = assay: Downregulation of intracellular spermine level in human DU145 Cells at 100 uM after 3 days by HPLC method (reference value: 102 +/- 4 pmol/ug); assay type: functional; method in brief: as §1
DU-145 [9] = assay: Downregulation of intracellular spermine level in human DU145 Cells assessed per ug DNA at 100 uM after 3 days in presence of SSAO inhibitor aminoguanidine by HPLC method (reference value: 157 +/- 8 pmol/ug); assay type: functional; method in brief: as §1
DU-145 [10] = assay: Downregulation of intracellular N1-acetylspermidine level in human DU145 cells assessed per ug DNA at 100 uM after 6 hrs by HPLC method (Rvb < 3 pmol/ug); assay type: functional; method in brief: as §1
DU-145 [11] = assay: Downregulation of intracellular N1-acetylspermidine level in human DU145 cells assessed per ug DNA at 100 uM after 3 days by HPLC method (reference value: 3 pmol/ug); assay type: functional; method in brief: as §1
DU-145 [12] = assay: Downregulation of intracellular N1-acetylspermidine level in human DU145 cells assessed per ug DNA at 100 uM after 3 days in presence of SSAO inhibitor aminoguanidine by HPLC method (reference value: 3 +/- 1 pmol/ug); assay type: functional; method in brief: as §1
[13] = Drug level in human DU145 cells assessed per ug DNA at 100 uM after 6 hrs by HPLC method; assay type: ADME, cell-based; details: du-145, 6 h; method in brief: as §1
[14] = Drug level in human DU145 cells assessed per ug DNA at 100 uM after 3 days by HPLC method; assay type: ADME, cell-based; details: du-145, 72 h; method in brief: as §1
[15] = Drug level in human DU145 cells at 100 uM in presence of SSAO inhibitor aminoguanidine after 3 days by HPLC method; assay type: ADME, cell-based; details: du-145, 72 h; method in brief: as §1
[16] = Drug metabolism in human DU145 cells at 100 uM assessed as methylspermidine metabolite level assessed per ug DNA after 3 days by HPLC method; assay type: ADME, cell-based; details: du-145, 72 h; method in brief: as §1
[17] = Drug metabolism in human DU145 cells at 100 uM assessed as methylspermidine metabolite level assessed per ug DNA in presence of SSAO inhibitor aminoguanidine after 3 days by HPLC method; assay type: ADME, cell-based; details: du-145, 72 h; method in brief: as §1
[18] = biological target: Peroxisomal N(1)-acetyl-spermine/spermidine oxidase (Homo sapiens, UniProt Q6QHF9); assay: (§2) Inhibition of recombinant human APAO at 50 uM using N1-acetylspermidine level as substrate relative to control; details: 50 µM
Method in brief: (§3)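 Competition with natural substrate at fixed 50 μM: spermine for purified bovine plasma SSAO and human recombinant SMOX, N1-acetylspermidine for human recombinant APAO. Analogue tested at 50 μM, with activity expressed relative to reaction without analogue.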

DU-145 [19] = assay: Cytotoxicity against human DU145 cells at 100 uM after 3 days; assay type: cell-based; details: du-145, 72 h
Method in brief: (§4)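 DU145 cells grown in high-glucose DMEM with 10% heat-inactivated FBS, 2 mM L-glutamine and gentamycin at 37 °C, 5% CO2. Treated 3 days with 100 μM analogue, with or without 1 mM aminoguanidine. Cells harvested by trypsinization and counted electronically (Coulter counter). Means ± SD, n = 3.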

DU-145 [20] = assay: Cytotoxicity against human DU145 cells at 100 uM in presence of SSAO inhibitor aminoguanidine after 3 days; assay type: cell-based; details: du-145, 72 h; method in brief: as §4
[21] = Drug metabolism in human DU145 cells at 100 uM assessed as methylspermidine metabolite level assessed per ug DNA after 6 hrs by HPLC method; assay type: ADME, cell-based; details: du-145, 6 h; method in brief: as §1
[22] = biological target: T1, Amine oxidase [copper-containing] 3 (Bos taurus, UniProt Q9TTK6); assay: Substrate activity at bovine plasma SSAO at 5 mM relative to spermine; assay type: ADME; details: cattle, 5000 µM
T1 sequence (Q9TTK6 whole entry): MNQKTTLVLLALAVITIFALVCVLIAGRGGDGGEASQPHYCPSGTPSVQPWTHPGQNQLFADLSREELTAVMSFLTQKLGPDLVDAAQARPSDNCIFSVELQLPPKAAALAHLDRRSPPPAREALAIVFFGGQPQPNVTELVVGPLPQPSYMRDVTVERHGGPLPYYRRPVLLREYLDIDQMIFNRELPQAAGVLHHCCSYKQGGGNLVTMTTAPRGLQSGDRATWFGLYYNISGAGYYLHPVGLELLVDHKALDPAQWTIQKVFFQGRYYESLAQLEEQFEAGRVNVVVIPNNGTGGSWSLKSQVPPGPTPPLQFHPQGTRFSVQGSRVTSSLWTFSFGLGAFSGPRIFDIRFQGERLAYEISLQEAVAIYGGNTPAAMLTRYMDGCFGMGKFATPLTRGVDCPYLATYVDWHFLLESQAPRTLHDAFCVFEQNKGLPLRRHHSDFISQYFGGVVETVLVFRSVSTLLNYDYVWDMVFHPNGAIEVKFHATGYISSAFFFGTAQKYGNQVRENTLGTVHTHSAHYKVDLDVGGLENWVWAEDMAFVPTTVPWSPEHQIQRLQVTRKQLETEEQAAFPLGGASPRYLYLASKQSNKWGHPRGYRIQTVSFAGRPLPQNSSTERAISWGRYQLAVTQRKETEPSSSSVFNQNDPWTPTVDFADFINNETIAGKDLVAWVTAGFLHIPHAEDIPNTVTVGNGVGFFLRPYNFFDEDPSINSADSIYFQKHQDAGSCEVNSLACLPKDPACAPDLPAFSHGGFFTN
Method in brief: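 Purified bovine plasma SSAO given analogue as substrate at 5 mM, the same saturating concentration used for spermine. Activity compared with spermine. Means ± SD, n = 3.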

[23] = biological target: APAO (peroxisomal N(1)-acetyl-spermine/spermidine oxidase) (Homo sapiens, UniProt Q6QHF9); assay: as §2; details: recombinant human APAO, probe N1-acetylspermidine; method in brief: as §3
APAO (peroxisomal N(1)-acetyl-spermine/spermidine oxidase), sequence (Q6QHF9 whole entry): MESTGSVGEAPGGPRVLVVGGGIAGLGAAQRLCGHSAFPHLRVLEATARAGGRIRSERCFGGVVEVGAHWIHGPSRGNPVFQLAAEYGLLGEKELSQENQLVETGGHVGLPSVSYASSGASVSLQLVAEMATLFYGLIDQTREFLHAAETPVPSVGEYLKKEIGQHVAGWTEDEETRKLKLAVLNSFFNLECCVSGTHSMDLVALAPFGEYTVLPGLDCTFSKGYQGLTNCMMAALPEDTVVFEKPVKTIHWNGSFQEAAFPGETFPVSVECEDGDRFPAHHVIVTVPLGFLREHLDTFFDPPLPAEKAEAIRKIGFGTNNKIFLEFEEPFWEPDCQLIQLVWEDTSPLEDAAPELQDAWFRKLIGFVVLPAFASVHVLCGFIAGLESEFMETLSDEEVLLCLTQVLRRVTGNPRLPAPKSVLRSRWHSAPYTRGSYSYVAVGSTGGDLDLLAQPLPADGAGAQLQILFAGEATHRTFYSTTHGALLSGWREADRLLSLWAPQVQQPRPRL

Peroxisomal N(1)-acetyl-spermine/spermidine oxidase, sequence (Q6QHF9 whole entry): as above

Activity [1]	Drug uptake [13]	Drug uptake [14]	Drug uptake [15]	Drug metabolism [16]	Drug metabolism [17]	inhibition (INH) [18]	SMILES	Activity (DU-145 [2])	Activity (DU-145 [3])	Activity (DU-145 [4])	Activity (DU-145 [5])	Activity (DU-145 [6])	Activity (DU-145 [7])	Activity (DU-145 [8])	Activity (DU-145 [9])	Activity (DU-145 [10])	Activity (DU-145 [11])	Activity (DU-145 [19])	Activity (DU-145 [20])	also measured
Active	70 pmol	168 pmol	217 pmol	4 pmol	10 pmol	Not Active	CC(N)CCNCCCCNCCC(C)N (stereo unspecified)	15 pmol	<3 pmol	105 pmol	13 pmol	3 pmol	84 pmol	27 pmol	19 pmol	5 pmol	<3 pmol	Non-Toxic	Non-Toxic	Activity (DU-145 [12]): <3 pmol
Active	26 pmol	29 pmol	191 pmol	116 pmol	44 pmol		CC(CCN)NCCCCNC(C)CCN (stereo unspecified)	27 pmol	12 pmol	79 pmol	34 pmol	31 pmol	80 pmol	69 pmol	68 pmol	3 pmol	<3 pmol	Non-Toxic	Non-Toxic	Drug metabolism [21]: 34 pmol; Activity [22]: 30%; inhibition at 50 µM [23]: 45%
Active	59 pmol	147 pmol	222 pmol	20 pmol		Not Active	CC(CN)CNCCCCNCC(C)CN (stereo unspecified)	10 pmol	<3 pmol	99 pmol	13 pmol	<3 pmol	76 pmol	40 pmol	33 pmol	4 pmol		Non-Toxic	Non-Toxic	
Active							NCCCNCCCCNCCCN [SPERMINE]											Non-Toxic	Toxic	
